Reference: ChEMBL document CHEMBL2429794, “Tuning the antibacterial activity of amphiphilic neamine derivatives and comparison to paromamine homologues” (J Med Chem, 2013)
≈ marks a conversion by molar mass, not a printed value.

How the values were obtained:
Acinetobacter lwoffii [1] = assay: Antibacterial activity against Acinetobacter lwoffii AI.88-483 expressing APH3'-6A after 24 hrs by geometric microdilution method; format: functional
Escherichia coli [2] = assay: Antibacterial activity against Escherichia coli PAZ505H8101 expressing AAC6'-1B after 24 hrs by geometric microdilution method; format: functional
Pseudomonas aeruginosa [3] = assay: Antibacterial activity against Pseudomonas aeruginosa F03 expressing AAC6'-2A after 24 hrs by geometric microdilution method; format: functional
Staphylococcus aureus [4] = assay: Antibacterial activity against healthcare-acquired methicillin-resistant Staphylococcus aureus ATCC 33592 after 24 hrs by geometric microdilution method; format: functional
In short: (§1)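 Broth cultures were incubated in plates at 37 °C, and growth was read as absorbance at 650 nm after 1, 4, 7 and 24 h. Ampicillin (16 mg/L) was the positive control and DMSO the negative control. Each MIC (μg/mL) is the average of at least three determinations.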

Pseudomonas aeruginosa [5] = assay: Antibacterial activity against Pseudomonas aeruginosa PA22 (PT629) expressing MexXY after 24 hrs by geometric microdilution method; format: functional
Escherichia coli [6] = assay: Antibacterial activity against Escherichia coli L58058.1 expressing ANT2''-1A after 24 hrs by geometric microdilution method; format: functional
Pseudomonas aeruginosa [7] = assay: Antibacterial activity against Pseudomonas aeruginosa ATCC 27853 after 24 hrs by geometric microdilution method; format: functional
Klebsiella pneumoniae = assay: Antibacterial activity against Klebsiella pneumoniae ATCC 700603 after 24 hrs by geometric microdilution method; format: functional
Staphylococcus aureus [8] = assay: Antibacterial activity against vancomycin-resistant Staphylococcus aureus VRS2 after 24 hrs by geometric microdilution method; format: functional; in short: as §1
Acinetobacter lwoffii [9] = assay: Antibacterial activity against Acinetobacter lwoffii ATCC 17925 after 24 hrs by geometric microdilution method; format: functional; details: ATCC 17925, 24 h
Staphylococcus aureus [10] = assay: microbe, parasite or virus in culture; details: ATCC 25923, 24 h
Staphylococcus aureus [11] = assay: Antibacterial activity against fluoroquinolone-resistant Staphylococcus aureus 1199B expressing NorA efflux pump after 24 hrs by geometric microdilution method; format: functional; in short: as §1
Staphylococcus aureus [12] = assay: Antibacterial activity against Staphylococcus aureus expressing aminoglycoside-6'-N-acetyltransferase/2''-O-phosphoryltransferase after 24 hrs by geometric microdilution method; format: functional; in short: as §1
Staphylococcus aureus [13] = assay: Antibacterial activity against Staphylococcus aureus expressing aminoglycoside-[…] after 24 hrs by geometric microdilution method; format: functional; in short: as §1
Escherichia coli [14] = assay: microbe, parasite or virus in culture; details: ATCC 25922, 24 h
Staphylococcus aureus [15] = assay: Antibacterial activity against Staphylococcus aureus expressing aminoglycoside-3'-O-phosphoryltransferase after 24 hrs by geometric microdilution method; format: functional; in short: as §1
Staphylococcus aureus [16] = assay: Antibacterial activity against 14- and 15-membered macrolide-resistant Staphylococcus aureus expressing MsrA efflux pump after 24 hrs by geometric microdilution method; format: functional; in short: as §1

GENTAMICIN
MIC (Acinetobacter lwoffii [1]): 4 µg/mL | MIC (Escherichia coli [2]): 1 µg/mL | MIC (Pseudomonas aeruginosa [3]): > 128 µg/mL | MIC (Staphylococcus aureus [4]): 1 µg/mL | MIC (Pseudomonas aeruginosa [5]): 4 µg/mL | MIC (Escherichia coli [6]): 64 µg/mL | MIC (Pseudomonas aeruginosa [7]): 1 µg/mL | MIC (Klebsiella pneumoniae): 8 µg/mL | MIC (Staphylococcus aureus [8]): 32 µg/mL

NC[C@H]1O[C@H](O[C@H]2[C@H](O)[C@@H](OCc3ccccc3)[C@H](N)C[C@@H]2N)[C@H](N)[C@@H](OCc2ccccc2)[C@@H]1OCc1ccccc1
MIC (Acinetobacter lwoffii [1]; AI.88-483, 24 h): > 128 µg/mL | MIC (Escherichia coli [2]; PAZ505H8101, 24 h): > 128 µg/mL | MIC (Acinetobacter lwoffii [9]): > 128 µg/mL | MIC (Pseudomonas aeruginosa [3]; F03, 24 h): > 128 µg/mL | MIC (Staphylococcus aureus [10]): > 128 µg/mL | MIC (Staphylococcus aureus [11]): > 128 µg/mL | MIC (Staphylococcus aureus [12]): > 128 µg/mL | MIC (Staphylococcus aureus [13]): > 128 µg/mL | MIC (Staphylococcus aureus [4]; ATCC 33592, 24 h): > 128 µg/mL | MIC (Pseudomonas aeruginosa [5]): > 128 µg/mL | MIC (Escherichia coli [14]): > 128 µg/mL | MIC (Escherichia coli [6]; L58058.1, 24 h): > 128 µg/mL | MIC (Staphylococcus aureus [15]): > 128 µg/mL | MIC (Pseudomonas aeruginosa [7]; ATCC 27853, 24 h): > 128 µg/mL | MIC (Klebsiella pneumoniae; ATCC 700603, 24 h): > 128 µg/mL | MIC (Staphylococcus aureus [8]; VRS2, 24 h): 64 µg/mL (≈ 108 µM)

CCCCCCCCCCCCCCCCCCO[C@@H]1[C@@H](N)[C@@H](O[C@H]2[C@H](O)[C@@H](OCCCCCCCCCCCCCCCCCC)[C@H](N)C[C@@H]2N)O[C@H](CN)[C@H]1O
MIC (Escherichia coli [2]; PAZ505H8101, 24 h): > 128 µg/mL | MIC (Staphylococcus aureus [16]): > 128 µg/mL | MIC (Pseudomonas aeruginosa [3]; F03, 24 h): > 128 µg/mL | MIC (Staphylococcus aureus [10]): > 128 µg/mL | MIC (Staphylococcus aureus [11]): > 128 µg/mL | MIC (Staphylococcus aureus [12]): 256 µg/mL (≈ 309 µM) | MIC (Staphylococcus aureus [13]): 256 µg/mL (≈ 309 µM) | MIC (Staphylococcus aureus [4]; ATCC 33592, 24 h): > 128 µg/mL | MIC (Pseudomonas aeruginosa [5]): > 128 µg/mL | MIC (Escherichia coli [14]): > 128 µg/mL | MIC (Escherichia coli [6]; L58058.1, 24 h): > 128 µg/mL | MIC (Staphylococcus aureus [15]): 128 µg/mL (≈ 155 µM) | MIC (Pseudomonas aeruginosa [7]; ATCC 27853, 24 h): > 128 µg/mL | MIC (Staphylococcus aureus [8]; VRS2, 24 h): > 128 µg/mL

CCCCCCCCCCCCCCCCCCO[C@@H]1[C@@H](N)[C@@H](O[C@H]2[C@H](O)[C@@H](O)[C@H](N)C[C@@H]2N)O[C@H](CN)[C@H]1O
MIC (Staphylococcus aureus [10]): > 128 µg/mL | MIC (Staphylococcus aureus [11]): > 128 µg/mL | MIC (Staphylococcus aureus [12]): > 128 µg/mL | MIC (Staphylococcus aureus [13]): > 128 µg/mL | MIC (Staphylococcus aureus [15]): > 128 µg/mL

N[C@H]1[C@@H](O[C@H]2[C@H](O)[C@@H](OCc3cccc4ccccc34)[C@H](N)C[C@@H]2N)O[C@H](CO)[C@@H](O)[C@@H]1OCc1cccc2ccccc12
MIC (Acinetobacter lwoffii [1]; AI.88-483, 24 h): > 128 µg/mL | MIC (Escherichia coli [2]; PAZ505H8101, 24 h): 64 µg/mL (≈ 106 µM) | MIC (Staphylococcus aureus [16]): 64 µg/mL (≈ 106 µM) | MIC (Acinetobacter lwoffii [9]): 128 µg/mL (≈ 212 µM) | MIC (Pseudomonas aeruginosa [3]; F03, 24 h): 128 µg/mL (≈ 212 µM) | MIC (Staphylococcus aureus [10]): 32 µg/mL (≈ 53 µM) | MIC (Staphylococcus aureus [11]): 64 µg/mL (≈ 106 µM) | MIC (Staphylococcus aureus [12]): 64 µg/mL (≈ 106 µM) | MIC (Staphylococcus aureus [13]): 32 µg/mL (≈ 53 µM) | MIC (Staphylococcus aureus [4]; ATCC 33592, 24 h): 32 µg/mL (≈ 53 µM) | MIC (Pseudomonas aeruginosa [5]): > 128 µg/mL | MIC (Escherichia coli [14]): 128 µg/mL (≈ 212 µM) | MIC (Escherichia coli [6]; L58058.1, 24 h): 128 µg/mL (≈ 212 µM) | MIC (Staphylococcus aureus [15]): 32 µg/mL (≈ 53 µM) | MIC (Pseudomonas aeruginosa [7]; ATCC 27853, 24 h): 64 µg/mL (≈ 106 µM) | MIC (Klebsiella pneumoniae; ATCC 700603, 24 h): 128 µg/mL (≈ 212 µM)

CCCCCCCCCCCCCCCCCCO[C@@H]1[C@@H](O)[C@H](O[C@H]2O[C@H](CN)[C@@H](O)[C@H](O)[C@H]2N)[C@@H](N)C[C@H]1N
MIC (Staphylococcus aureus [10]): > 128 µg/mL | MIC (Staphylococcus aureus [11]): > 256 µg/mL | MIC (Staphylococcus aureus [12]): > 256 µg/mL | MIC (Staphylococcus aureus [13]): > 256 µg/mL | MIC (Staphylococcus aureus [4]; ATCC 33592, 24 h): > 128 µg/mL | MIC (Staphylococcus aureus [15]): > 256 µg/mL

CCCCO[C@@H]1[C@@H](N)[C@@H](O[C@H]2[C@H](O)[C@@H](OCCCC)[C@H](N)C[C@@H]2N)O[C@H](CN)[C@H]1O
MIC (Acinetobacter lwoffii [1]; AI.88-483, 24 h): > 128 µg/mL | MIC (Escherichia coli [2]; PAZ505H8101, 24 h): > 128 µg/mL | MIC (Acinetobacter lwoffii [9]): 64 µg/mL (≈ 147 µM) | MIC (Pseudomonas aeruginosa [3]; F03, 24 h): > 128 µg/mL | MIC (Staphylococcus aureus [10]): > 128 µg/mL | MIC (Staphylococcus aureus [11]): > 128 µg/mL | MIC (Staphylococcus aureus [12]): 128 µg/mL (≈ 295 µM) | MIC (Staphylococcus aureus [13]): > 128 µg/mL | MIC (Staphylococcus aureus [4]; ATCC 33592, 24 h): > 128 µg/mL | MIC (Pseudomonas aeruginosa [5]): > 128 µg/mL | MIC (Escherichia coli [14]): > 128 µg/mL | MIC (Escherichia coli [6]; L58058.1, 24 h): > 128 µg/mL | MIC (Staphylococcus aureus [15]): > 128 µg/mL | MIC (Pseudomonas aeruginosa [7]; ATCC 27853, 24 h): > 128 µg/mL | MIC (Klebsiella pneumoniae; ATCC 700603, 24 h): > 128 µg/mL | MIC (Staphylococcus aureus [8]; VRS2, 24 h): > 128 µg/mL

CCCCO[C@@H]1[C@@H](N)[C@@H](O[C@H]2[C@H](O)[C@@H](OCCCC)[C@H](N)C[C@@H]2N)O[C@H](CN)[C@H]1OCCCC
MIC (Acinetobacter lwoffii [1]; AI.88-483, 24 h): > 128 µg/mL | MIC (Escherichia coli [2]; PAZ505H8101, 24 h): > 128 µg/mL | MIC (Acinetobacter lwoffii [9]): > 128 µg/mL | MIC (Pseudomonas aeruginosa [3]; F03, 24 h): > 128 µg/mL | MIC (Staphylococcus aureus [10]): > 128 µg/mL | MIC (Staphylococcus aureus [11]): > 128 µg/mL | MIC (Staphylococcus aureus [12]): > 128 µg/mL | MIC (Staphylococcus aureus [13]): > 128 µg/mL | MIC (Staphylococcus aureus [4]; ATCC 33592, 24 h): > 128 µg/mL | MIC (Pseudomonas aeruginosa [5]): > 128 µg/mL | MIC (Escherichia coli [14]): > 128 µg/mL | MIC (Escherichia coli [6]; L58058.1, 24 h): > 128 µg/mL | MIC (Staphylococcus aureus [15]): > 128 µg/mL | MIC (Pseudomonas aeruginosa [7]; ATCC 27853, 24 h): > 128 µg/mL | MIC (Klebsiella pneumoniae; ATCC 700603, 24 h): > 128 µg/mL | MIC (Staphylococcus aureus [8]; VRS2, 24 h): > 128 µg/mL

NCC[C@H](O)C(=O)N[C@@H]1C[C@H](N)[C@@H](O[C@H]2O[C@H](CN)[C@@H](O)[C@H](O)[C@H]2O)[C@H](O)[C@H]1O[C@H]1O[C@H](CO)[C@@H](O)[C@H](N)[C@H]1O [AMIKACIN]
MIC (Acinetobacter lwoffii [1]; AI.88-483, 24 h): > 128 µg/mL | MIC (Escherichia coli [2]; PAZ505H8101, 24 h): 64 µg/mL (≈ 109 µM) | MIC (Acinetobacter lwoffii [9]): 0.5 µg/mL (≈ 0.854 µM) | MIC (Pseudomonas aeruginosa [3]; F03, 24 h): 4 µg/mL (≈ 6.83 µM) | MIC (Pseudomonas aeruginosa [5]): 8 µg/mL (≈ 13.7 µM) | MIC (Escherichia coli [14]): 4 µg/mL (≈ 6.83 µM) | MIC (Escherichia coli [6]; L58058.1, 24 h): 2 µg/mL (≈ 3.42 µM) | MIC (Pseudomonas aeruginosa [7]; ATCC 27853, 24 h): 2 µg/mL (≈ 3.42 µM) | MIC (Klebsiella pneumoniae; ATCC 700603, 24 h): 0.5 µg/mL (≈ 0.854 µM)
